One block for each compound: values may come before it. The source made the active and inactive calls. No cut-off for these calls is given here.
Key:
[1] = molecular target: T1, Glutathione peroxidase 1 (Homo sapiens) (UniProt P07203); settings: 250 uM
T1 sequence (whole entry): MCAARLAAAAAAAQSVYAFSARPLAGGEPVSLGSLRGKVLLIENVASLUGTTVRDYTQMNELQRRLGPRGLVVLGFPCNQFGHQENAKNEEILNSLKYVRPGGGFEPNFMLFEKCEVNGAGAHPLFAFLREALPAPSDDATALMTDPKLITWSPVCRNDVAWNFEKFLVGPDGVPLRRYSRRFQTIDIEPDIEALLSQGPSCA

[2] = molecular target: T1, Glutathione peroxidase 1 (Homo sapiens); settings: 50 uM
Glutathione peroxidase 1 = molecular target: T2, Glutathione peroxidase 1 (Homo sapiens, UniProt P07203); experiment: Inhibition of GPx1 using gultathione as substrate by glutathione reductase-coupled assay
T2 sequence (P07203 whole entry): T1 sequence (whole entry)
In short: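 GPx activity read as NADPH consumption at 340 nm. GPx oxidizes GSH to GSSG with H2O2 as co-substrate, and glutathione reductase reduces GSSG back to GSH. Earlier method, adapted to 96-well format. 0.1% Triton X-100 in all incubations to prevent compound precipitation. Docking used bovine erythrocyte GPx1.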

[3] = molecular target: T3, Glutathione reductase, mitochondrial (Homo sapiens) (UniProt P00390); experiment: Inhibition of glutathione reductase up to 200 uM
T3 sequence (whole entry): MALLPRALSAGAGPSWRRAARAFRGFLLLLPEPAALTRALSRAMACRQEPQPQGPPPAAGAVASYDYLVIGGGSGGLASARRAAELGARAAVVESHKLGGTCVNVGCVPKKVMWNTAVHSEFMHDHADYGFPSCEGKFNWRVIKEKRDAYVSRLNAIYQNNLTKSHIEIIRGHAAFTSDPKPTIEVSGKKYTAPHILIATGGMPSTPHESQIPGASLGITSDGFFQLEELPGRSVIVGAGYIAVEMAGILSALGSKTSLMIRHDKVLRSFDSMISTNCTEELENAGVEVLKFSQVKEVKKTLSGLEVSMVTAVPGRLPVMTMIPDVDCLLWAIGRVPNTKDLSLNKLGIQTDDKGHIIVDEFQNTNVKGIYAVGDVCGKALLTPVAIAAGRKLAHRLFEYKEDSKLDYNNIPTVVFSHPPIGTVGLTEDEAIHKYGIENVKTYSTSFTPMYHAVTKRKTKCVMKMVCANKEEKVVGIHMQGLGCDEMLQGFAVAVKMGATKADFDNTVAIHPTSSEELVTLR
In short: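 Specific glutathione reductase assay (earlier method), compound tested at up to 200 µM.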

[4] = Resistance ratio of IC50 for human bortezomib-resistant GUMBUS cells to IC50 for human GUMBUS cells; format: functional
[5] = Cytotoxicity against human bortezomib-resistant DOGUM cells after 72 hrs by MTT assay; format: functional, cell-based
In short: (§1)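 Cells from two patients with chemotherapy-resistant non-Hodgkin B-cell lymphoma. Resistant sublines were made by exposure to methotrexate, etoposide, cisplatin or bortezomib in culture over 2–3 months. Microtiter MTT assay, giving the IC50 as mean ± SD of 3 or more independent experiments. Drugs were tested alone and with co-incubation with 25 µM inhibitor.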

[6] = Cytotoxicity against human DOGUM cells after 72 hrs by MTT assay; format: functional, cell-based
In short: as §1

[7] = Cytotoxicity against human GUMBUS cells after 72 hrs by MTT assay; format: functional, cell-based
In short: as §1

[8] = Resistance ratio of IC50 for human bortezomib-resistant DOGUM cells to IC50 for human DOGUM cells; format: functional
[9] = Cytotoxicity against human bortezomib-resistant GUMBUS cells after 72 hrs by MTT assay; format: functional, cell-based
In short: as §1

[10] = Cytotoxicity against human etoposide-resistant DOGUM cells after 72 hrs by MTT assay; format: functional, cell-based
In short: as §1

[11] = Resistance ratio of IC50 for human etoposide-resistant DOGUM cells to IC50 for human DOGUM cells; format: functional
[12] = Resistance ratio of IC50 for human etoposide-resistant GUMBUS cells to IC50 for human GUMBUS cells; format: functional
[13] = Cytotoxicity against human etoposide-resistant GUMBUS cells after 72 hrs by MTT assay; format: functional, cell-based
In short: as §1

[14] = Cytotoxicity against human methotrexate-resistant GUMBUS cells after 72 hrs by MTT assay; format: functional, cell-based
In short: as §1

[15] = Cytotoxicity against human methotrexate-resistant DOGUM cells after 72 hrs by MTT assay; format: functional, cell-based
In short: as §1

inhibition [1]: inactive | inhibition [2]: 15% | IC50 (Glutathione peroxidase 1): 169000 nM | inhibition [3]: inactive
SMILES: Cc1nccn1CC(=O)N/N=C/c1ccc(O)cc1

SMILES: CC(C)C[C@H](NC(=O)[C@H](Cc1ccccc1)NC(=O)c1cnccn1)B(O)O [BORTEZOMIB]
Ratio IC50 [4]: 6 | IC50 [5]: 7 nM | IC50 [6]: 2 nM | IC50 [7]: 6 nM | Ratio IC50 [8]: 4 | IC50 [9]: 35 nM

SMILES: COc1cc([C@@H]2c3cc4c(cc3[C@@H](O[C@@H]3O[C@@H]5CO[C@@H](C)O[C@H]5[C@H](O)[C@H]3O)[C@H]3COC(=O)[C@H]23)OCO4)cc(OC)c1O [ETOPOSIDE]
IC50 [10]: 280 nM | Ratio IC50 [11]: 4 | Ratio IC50 [12]: 13 | IC50 [13]: 570 nM | IC50 [6]: 75 nM | IC50 [7]: 42 nM

SMILES: CN(Cc1cnc2nc(N)nc(N)c2n1)c1ccc(C(=O)N[C@@H](CCC(=O)O)C(=O)O)cc1 [METHOTREXATE]
IC50 [14]: 534 nM | IC50 [6]: 84 nM | IC50 [7]: 24 nM | IC50 [15]: 340 nM
